This note sets out measurements from ChEMBL document CHEMBL5316280, “Development of N-(1-Adamantyl)benzamides as Novel Anti-Inflammatory Multitarget Agents Acting as Dual Modulators of the Cannabinoid CB2 Receptor and Fatty Acid Amide Hydrolase” (J Med Chem, 2023).

For test [1], the system named is THP-1. The test can be described thus: Antiinflammatory activity in human THP-1 monocytes assessed as increase in IL-10 level incubated for 24 hrs by ELISA based qRT-PCR analysis. The test is classed as functional, cell-based. The method, boiled down:
(§1)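 THP-1 cells were seeded at 1 x 10⁵ cells/ml for 48 h. For macrophages, cells were differentiated with 0.01 µM PMA for 48 h; monocytes received no PMA. Cells were then given 24 h with or without 10 µg/ml LPS, plus ligands alone or with the CB2R inverse agonist JTE907 (10 µM). Cytokines were measured in 5 µL supernatant (from 1 x 10⁴ cells) by ProQuantum immunoassay, read as pg/ml from kit titration curves; n=3.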
In general terms: ELISA stands for enzyme-linked immunosorbent assay.

The target in test [2] is Cannabinoid receptor 2 (Homo sapiens, UniProt P34972). The test can be described thus: Agonist activity at human CB2 receptor overexpressed in CHO-K1 cells assessed as cAMP level incubated for 30 mins by luminescence based assay relative to control. The test is classed as functional, cell-based. The conditions noted are these: filed as agonist. The method, boiled down:
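CHO-K1 cells overexpressing human CB2R were plated at 30 000 cells/well and held overnight at 37 °C, 5% CO2. Test samples were added as dose–response solutions with NKH-477 to stimulate adenylate cyclase, then incubated 30 min at 37 °C. cAMP was detected by luminescence after cell lysis. Values were normalized to NKH-477 alone as 100% response. Three independent experiments were run in triplicate.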
On the technique in general: cAMP levels reflect the balance of adenylyl cyclase and phosphodiesterase activity.

Test [3] deals with THP-1. The test can be described thus: Antiinflammatory activity in human THP-1 macrophages assessed as increase in IL-4 level incubated for 24 hrs by ELISA based qRT-PCR analysis. Format: functional, cell-based. The method, boiled down: as §1
The subject of test [4] is THP-1. Briefly: Antiinflammatory activity in human THP-1 monocytes assessed as increase in IL-4 level incubated for 24 hrs by ELISA based qRT-PCR analysis. The test is classed as functional, cell-based. The method, boiled down:
as §1

Test [5] addresses Cannabinoid receptor 2 (Mus musculus, UniProt P47936). Briefly: Agonist activity at mouse CB2 receptor transfected in CHO-K1 cells assessed as beta2-arrestin recruitment incubated for 90 mins by luminescence based assay. Format: functional, cell-based. The method, boiled down: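 PathHunter eXpress kit using mouse CB2 receptor in CHO-K1 cells. Cells were seeded 48 h before the assay in kit medium. Compounds in cell plating reagent were incubated 90 min at 37 °C, 5% CO2. Working detection solution was then added for 60 min at room temperature to read β-arrestin recruitment.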

Test [6] relates to THP-1. The test can be described thus: Antiinflammatory activity in human THP-1 macrophages assessed as decrease in IL-6 level incubated for 24 hrs by ELISA based qRT-PCR analysis. Format: functional, cell-based. The method, boiled down: as §1
In test [7] the test system is THP-1. Briefly: Antiinflammatory activity in human THP-1 macrophages assessed as decrease in TNFalpha level incubated for 24 hrs by ELISA based qRT-PCR analysis. The test is classed as functional, cell-based. The method, boiled down:
as §1

In test [8] the test system is THP-1. Briefly: Antiinflammatory activity in human THP-1 monocytes assessed as decrease in IFNgamma level incubated for 24 hrs by ELISA based qRT-PCR analysis. The test is classed as functional, cell-based. The method, boiled down: as §1
In test [9] the test system is THP-1. Briefly: Antiinflammatory activity in human THP-1 monocytes assessed as decrease in IL-1beta level incubated for 24 hrs by ELISA based qRT-PCR analysis. Format: functional, cell-based. The method, boiled down: as §1
The subject of test [10] is THP-1. The test can be described thus: Antiinflammatory activity in human THP-1 monocytes assessed as decrease in TNFalpha level incubated for 24 hrs in presence of […] by ELISA based qRT-PCR analysis. Format: functional, cell-based. The method, boiled down:
as §1

The test system of test [11] is THP-1. The test can be described thus: Antiinflammatory activity in human THP-1 macrophages assessed as decrease in IFNgamma level incubated for 24 hrs in presence of […] by ELISA based qRT-PCR analysis. Format: functional, cell-based. The method, boiled down:
as §1

Test [12] has as its system THP-1. Briefly: Antiinflammatory activity in human THP-1 monocytes assessed as decrease in IL-1beta level incubated for 24 hrs in presence of […] by ELISA based qRT-PCR analysis. Format: functional, cell-based. The method, boiled down: as §1
Test [13] concerns THP-1. Briefly: Antiinflammatory activity in human THP-1 monocytes assessed as increase in IL-4 level incubated for 24 hrs in presence of […] by ELISA based qRT-PCR analysis. The test is classed as functional, cell-based. The method, boiled down:
as §1

Test [14] concerns THP-1. Briefly: Antiinflammatory activity in human THP-1 macrophages assessed as increase in IL-4 level incubated for 24 hrs in presence of […] by ELISA based qRT-PCR analysis. The test is classed as functional, cell-based. The method, boiled down:
as §1

The subject of test [15] is THP-1. The test can be described thus: Antiinflammatory activity in human THP-1 monocytes assessed as increase in IL-10 level incubated for 24 hrs in presence of […] by ELISA based qRT-PCR analysis. Format: functional, cell-based. The method, boiled down:
as §1

The subject of test [16] is THP-1. The test can be described thus: Antiinflammatory activity in human THP-1 macrophages assessed as increase in IL-10 level incubated for 24 hrs in presence of […] by ELISA based qRT-PCR analysis. The test is classed as functional, cell-based. The method, boiled down: as §1
Test [17] relates to THP-1. Briefly: Antiinflammatory activity in LPS-activated human THP-1 macrophages assessed as increase in IL-10 level incubated for 24 hrs by ELISA based qRT-PCR analysis. The test is classed as functional, cell-based. The method, boiled down:
as §1

Test [18] has as its system THP-1. Briefly: Antiinflammatory activity in LPS-activated human THP-1 macrophages assessed as increase in IL-4 level incubated for 24 hrs by ELISA based qRT-PCR analysis. The test is classed as functional, cell-based. The method, boiled down: as §1
The target in test [19] is Cannabinoid receptor 1 (Homo sapiens, UniProt P21554). Briefly: Agonist activity at human CB1 receptor in CHO cells incubated for 15 mins by plate reader analysis.
Cannabinoid receptor 1, sequence (P21554 whole entry): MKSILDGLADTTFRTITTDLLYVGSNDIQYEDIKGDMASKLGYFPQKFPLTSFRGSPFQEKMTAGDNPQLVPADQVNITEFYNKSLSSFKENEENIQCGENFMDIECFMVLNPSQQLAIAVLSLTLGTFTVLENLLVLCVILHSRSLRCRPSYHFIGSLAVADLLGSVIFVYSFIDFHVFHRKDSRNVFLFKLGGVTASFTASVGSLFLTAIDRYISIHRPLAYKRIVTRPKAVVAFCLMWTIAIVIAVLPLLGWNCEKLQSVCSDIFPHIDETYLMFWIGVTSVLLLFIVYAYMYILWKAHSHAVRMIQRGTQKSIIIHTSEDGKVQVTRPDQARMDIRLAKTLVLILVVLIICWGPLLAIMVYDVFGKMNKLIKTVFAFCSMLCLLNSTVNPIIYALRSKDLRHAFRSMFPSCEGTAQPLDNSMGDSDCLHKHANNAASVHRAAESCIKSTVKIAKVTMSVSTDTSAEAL
For test [20], the system named is THP-1. The test can be described thus: Antiinflammatory activity in LPS-activated human THP-1 monocytes assessed as decrease in IL-6 level incubated for 24 hrs by ELISA based qRT-PCR analysis. Format: functional, cell-based. The method, boiled down: as §1

pEC50: −log10 of the molar value. Active and inactive are the calls of the source. The calls are words filed in the database; no cut-off is given here.

Cannabinoid receptor 2 (Homo sapiens, UniProt P34972), sequence (P34972 whole entry): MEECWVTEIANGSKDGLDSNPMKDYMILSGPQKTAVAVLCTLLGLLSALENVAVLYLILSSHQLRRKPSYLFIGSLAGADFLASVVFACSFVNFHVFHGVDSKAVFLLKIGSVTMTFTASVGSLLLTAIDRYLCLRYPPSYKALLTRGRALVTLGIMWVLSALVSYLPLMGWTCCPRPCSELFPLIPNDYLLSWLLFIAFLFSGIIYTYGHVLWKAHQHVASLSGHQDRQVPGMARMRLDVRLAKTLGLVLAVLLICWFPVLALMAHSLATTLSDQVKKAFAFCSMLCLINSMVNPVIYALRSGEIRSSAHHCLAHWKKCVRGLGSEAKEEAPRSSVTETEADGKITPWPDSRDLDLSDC
Cannabinoid receptor 2 (Mus musculus, UniProt P47936), sequence (P47936 whole entry): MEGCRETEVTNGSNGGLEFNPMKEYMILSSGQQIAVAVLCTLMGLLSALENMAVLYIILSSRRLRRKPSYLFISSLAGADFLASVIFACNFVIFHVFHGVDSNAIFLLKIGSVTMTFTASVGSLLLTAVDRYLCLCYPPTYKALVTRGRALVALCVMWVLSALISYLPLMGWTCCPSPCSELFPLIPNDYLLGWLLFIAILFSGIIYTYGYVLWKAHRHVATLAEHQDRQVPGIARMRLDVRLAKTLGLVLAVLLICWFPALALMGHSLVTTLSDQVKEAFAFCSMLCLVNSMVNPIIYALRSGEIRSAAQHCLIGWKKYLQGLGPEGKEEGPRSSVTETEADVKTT

`O=C(NC12CC3CC(CC(C3)C1)C2)c1ccccc1OCc1ccccc1`: the result in [1], in [3], in test [4], in test [7], in test [8] and in test [9] was Active. For the same compound, in test [2], the maximal effect (Emax) turned out to be 96.3%. Moreover, the negative logarithm of the EC50 (pEC50) in test [5] was 7.29; in test [19] it was 6.31. For the same compound, the result in test [6], in test [10], in test [11], in test [12], in test [13] and in test [14] was inactive. For the same compound, the outcome in [15], in [16], in test [17] and in test [18] was inactive.
Take `O=C(NC12CC3CC(CC(C3)C1)C2)c1ccccc1OCC1CCCCC1`: the result in [1], in test [3], in test [4], in test [6], in test [7] and in test [8] was Active. Further, the result in [9] was Active. Also, in test [2], the maximal effect (Emax) is 90.1%. Further, the negative-log EC50 (pEC50) in test [5] was 7.97; in [19] it was 6.60. In addition, the outcome in [10], in test [11], in [12], in test [13], in test [14] and in test [15] was inactive. Moreover, the result in [16] and in test [20] was inactive.
As for `CCCCCOc1ccccc1C(=O)NC12CC3CC(CC(C3)C1)C2`, the result in test [1], in [3], in test [4], in test [6], in test [7] and in test [8] was Active. Moreover, the maximal effect (Emax) in test [2] was found to be 95.3%. Also, the negative logarithm of the EC50 (pEC50) is 7.62 in test [5] and 6.98 in [19]. The result in [9], in [10], in [11], in test [12], in [13] and in test [14] was inactive. Further, the outcome in [15] and in test [16] was inactive.

Broadly, the Emax is the greatest response seen or fitted, relative to the assay's reference. As usually defined, the pEC50 is the negative decadic logarithm of the EC50, by convention in mol/L.
